In ChEMBL document CHEMBL3616442, “Unconventional Knoevenagel-type indoles: Synthesis and cell-based studies for the identification of pro-apoptotic agents” (Eur J Med Chem, 2015):
pEC50: −log10 of the molar value.

Assays:
MT4 = assay: Antiproliferative activity against human MT4 cells after 96 hrs by MTT assay; type: functional, cell-based; conditions: MT4, 96 h
Procedure, shortened: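 Exponentially growing MT-4 cells (CD4+ human T-cells carrying integrated HTLV-1 genome), seeded at 1×10^5 cells/mL in RPMI-1640 with 10% FCS and antibiotics. Serial dilutions of compound (DMSO stock 100 mM, diluted in medium), 37 °C, 5% CO₂, 96 h. Viability read by MTT. 50% inhibition versus untreated controls by linear regression. Mean ± SD of three independent determinations.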

[1] = Growth inhibition of human MOLT4 cells after 48 hrs by sulforhodamine B assay; type: functional; conditions: MOLT-4, 48 h
Procedure, shortened: (§1)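 NCI 60-cell-line screen. Compounds tested at five 10-fold dilutions from 10^-4 to 10^-8 M. Cells exposed for the last 48 h of a 72 h incubation, growth estimated by sulforhodamine B protein assay. GI50 is the concentration giving 50% growth inhibition. Values beyond the tested range are expressed as greater or lesser than the extreme concentration.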

[2] = Growth inhibition of human RPMI8226 cells after 48 hrs by sulforhodamine B assay; type: functional; conditions: RPMI-8226, 48 h
SR = assay: Growth inhibition of human SR cells after 48 hrs by sulforhodamine B assay; type: functional
A549 = assay: Growth inhibition of human A549 cells after 48 hrs by sulforhodamine B assay; type: functional; conditions: A549, 48 h; procedure, shortened: as §1
[3] = Growth inhibition of human EKVX cells after 48 hrs by sulforhodamine B assay; type: functional; procedure, shortened: as §1
HOP-62 = assay: Growth inhibition of human HOP62 cells after 48 hrs by sulforhodamine B assay; type: functional; conditions: HOP-62, 48 h; procedure, shortened: as §1
[4] = Growth inhibition of human HOP92 cells after 48 hrs by sulforhodamine B assay; type: functional; conditions: HOP-92, 48 h; procedure, shortened: as §1
NCI-H226 = assay: Growth inhibition of human NCI-H226 cells after 48 hrs by sulforhodamine B assay; type: functional; conditions: NCI-H226, 48 h; procedure, shortened: as §1
NCI-H23 = assay: Growth inhibition of human NCI-H23 cells after 48 hrs by sulforhodamine B assay; type: functional; conditions: NCI-H23, 48 h; procedure, shortened: as §1
NCI-H322M = assay: Growth inhibition of human NCI-H322M cells after 48 hrs by sulforhodamine B assay; type: functional; procedure, shortened: as §1
NCI-H460 = assay: Growth inhibition of human NCI-H460 cells after 48 hrs by sulforhodamine B assay; type: functional; conditions: NCI-H460, 48 h; procedure, shortened: as §1
NCI-H522 = assay: Growth inhibition of human NCI-H522 cells after 48 hrs by sulforhodamine B assay; type: functional; conditions: NCI-H522, 48 h; procedure, shortened: as §1
[5] = Growth inhibition of human COLO205 cells after 48 hrs by sulforhodamine B assay; type: functional; conditions: COLO 205, 48 h; procedure, shortened: as §1
[6] = Growth inhibition of human HCC2998 cells after 48 hrs by sulforhodamine B assay; type: functional; conditions: HCC 2998, 48 h; procedure, shortened: as §1
HCT-116 = assay: Growth inhibition of human HCT116 cells after 48 hrs by sulforhodamine B assay; type: functional; conditions: HCT-116, 48 h; procedure, shortened: as §1
HCT-15 = assay: Growth inhibition of human HCT15 cells after 48 hrs by sulforhodamine B assay; type: functional; conditions: HCT-15, 48 h; procedure, shortened: as §1
HT-29 = assay: Growth inhibition of human HT-29 cells after 48 hrs by sulforhodamine B assay; type: functional; conditions: HT-29, 48 h; procedure, shortened: as §1
KM12 = assay: Growth inhibition of human KM12 cells after 48 hrs by sulforhodamine B assay; type: functional; conditions: KM12, 48 h; procedure, shortened: as §1
SW-620 = assay: Growth inhibition of human SW620 cells after 48 hrs by sulforhodamine B assay; type: functional; conditions: SW-620, 48 h
SF-268 = assay: Growth inhibition of human SF268 cells after 48 hrs by sulforhodamine B assay; type: functional; conditions: SF-268, 48 h
[7] = Growth inhibition of human SF295 cells after 48 hrs by sulforhodamine B assay; type: functional; conditions: SF-295, 48 h
[8] = Growth inhibition of human SF539 cells after 48 hrs by sulforhodamine B assay; type: functional; conditions: SF-539, 48 h
SNB-19 = assay: Growth inhibition of human SNB19 cells after 48 hrs by sulforhodamine B assay; type: functional; conditions: SNB-19, 48 h
SNB-75 = assay: Growth inhibition of human SNB75 cells after 48 hrs by sulforhodamine B assay; type: functional; conditions: SNB-75, 48 h
U-251 = assay: Growth inhibition of human U251 cells after 48 hrs by sulforhodamine B assay; type: functional; conditions: U-251, 48 h
[9] = Growth inhibition of human LOXIMVI cells after 48 hrs by sulforhodamine B assay; type: functional; conditions: LOX IMVI; procedure, shortened: as §1
Malme-3M = assay: Growth inhibition of human MALME-3M cells after 48 hrs by sulforhodamine B assay; type: functional; procedure, shortened: as §1
M14 = assay: Growth inhibition of human M14 cells after 48 hrs by sulforhodamine B assay; type: functional; conditions: M14, 48 h; procedure, shortened: as §1
MDA-MB-435 = assay: Growth inhibition of human MDA-MB-435 cells after 48 hrs by sulforhodamine B assay; type: functional; conditions: MDA-MB-435, 48 h; procedure, shortened: as §1
SK-MEL-2 = assay: Growth inhibition of human SK-MEL-2 cells after 48 hrs by sulforhodamine B assay; type: functional; conditions: SK-MEL-2, 48 h
SK-MEL-28 = assay: Growth inhibition of human SK-MEL-28 cells after 48 hrs by sulforhodamine B assay; type: functional; conditions: SK-MEL-28, 48 h
UACC-257 = assay: Growth inhibition of human UACC257 cells after 48 hrs by sulforhodamine B assay; type: functional; conditions: UACC-257, 48 h
UACC-62 = assay: Growth inhibition of human UACC62 cells after 48 hrs by sulforhodamine B assay; type: functional; conditions: UACC-62, 48 h
IGROV-1 = assay: Growth inhibition of human IGROV1 cells after 48 hrs by sulforhodamine B assay; type: functional; conditions: IGROV-1, 48 h; procedure, shortened: as §1
OVCAR-3 = assay: Growth inhibition of human OVCAR3 cells after 48 hrs by sulforhodamine B assay; type: functional; conditions: OVCAR-3, 48 h; procedure, shortened: as §1
OVCAR-4 = assay: Growth inhibition of human OVCAR4 cells after 48 hrs by sulforhodamine B assay; type: functional; conditions: OVCAR-4, 48 h; procedure, shortened: as §1
OVCAR-5 = assay: Growth inhibition of human OVCAR5 cells after 48 hrs by sulforhodamine B assay; type: functional; conditions: OVCAR-5, 48 h
OVCAR-8 = assay: Growth inhibition of human OVCAR8 cells after 48 hrs by sulforhodamine B assay; type: functional; conditions: OVCAR-8, 48 h
[10] = Growth inhibition of human NCI-ADR-RES cells after 48 hrs by sulforhodamine B assay; type: functional; procedure, shortened: as §1
SK-OV-3 = assay: Growth inhibition of human SKOV3 cells after 48 hrs by sulforhodamine B assay; type: functional; conditions: SK-OV-3, 48 h
786-0 = assay: Growth inhibition of human 786-0 cells after 48 hrs by sulforhodamine B assay; type: functional; conditions: 786-0, 48 h; procedure, shortened: as §1
A498 = assay: Growth inhibition of human A498 cells after 48 hrs by sulforhodamine B assay; type: functional; conditions: A498, 48 h; procedure, shortened: as §1
ACHN = assay: Growth inhibition of human ACHN cells after 48 hrs by sulforhodamine B assay; type: functional; procedure, shortened: as §1
CAKI-1 = assay: Growth inhibition of human CAKI-1 cells after 48 hrs by sulforhodamine B assay; type: functional; conditions: CAKI-1, 48 h; procedure, shortened: as §1
[11] = Growth inhibition of human RXF393 cells after 48 hrs by sulforhodamine B assay; type: functional; conditions: RXF 393, 48 h
SN12C = assay: Growth inhibition of human SN12C cells after 48 hrs by sulforhodamine B assay; type: functional
TK-10 = assay: Growth inhibition of human TK10 cells after 48 hrs by sulforhodamine B assay; type: functional; conditions: TK-10, 48 h
UO-31 = assay: Growth inhibition of human UO31 cells after 48 hrs by sulforhodamine B assay; type: functional; conditions: UO-31, 48 h
PC-3 = assay: Growth inhibition of human PC3 cells after 48 hrs by sulforhodamine B assay; type: functional; conditions: PC-3, 48 h
DU-145 = assay: Growth inhibition of human DU145 cells after 48 hrs by sulforhodamine B assay; type: functional; conditions: DU-145, 48 h; procedure, shortened: as §1
MCF7 = assay: Growth inhibition of human MCF7 cells after 48 hrs by sulforhodamine B assay; type: functional; conditions: MCF7, 48 h; procedure, shortened: as §1
MDA-MB-231 = assay: Growth inhibition of human MDA-MB-231 cells after 48 hrs by sulforhodamine B assay; type: functional; conditions: MDA-MB-231, 48 h; procedure, shortened: as §1
[12] = Growth inhibition of human Hs 578T cells after 48 hrs by sulforhodamine B assay; type: functional; procedure, shortened: as §1
[13] = Growth inhibition of human BT549 cells after 48 hrs by sulforhodamine B assay; type: functional; conditions: BT-549, 48 h; procedure, shortened: as §1
T47D = assay: Growth inhibition of human T47D cells after 48 hrs by sulforhodamine B assay; type: functional
MDA-MB-468 = assay: Growth inhibition of human MDA-MB-468 cells after 48 hrs by sulforhodamine B assay; type: functional; conditions: MDA-MB-468, 48 h; procedure, shortened: as §1

COC(=O)/C(=C\c1c(C)[nH]c2ccccc12)S(=O)(=O)c1ccccc1
pEC50 (MT4): 4.51
GI50 [1]: 1.9 µM
GI50 [2]: 3.2 µM
GI50 (SR): 1.1 µM
GI50 (A549): 4.9 µM
GI50 [3]: 5 µM
GI50 (HOP-62): 7.7 µM
GI50 [4]: 4.1 µM
GI50 (NCI-H226): 4.3 µM
GI50 (NCI-H23): 4.8 µM
GI50 (NCI-H322M): 8.8 µM
GI50 (NCI-H460): 3 µM
GI50 (NCI-H522): 3.2 µM
GI50 [5]: 7.5 µM
GI50 [6]: 4.9 µM
GI50 (HCT-116): 3.8 µM
GI50 (HCT-15): 3.1 µM
GI50 (HT-29): 5.2 µM
GI50 (KM12): 2.4 µM
GI50 (SW-620): 5.2 µM
GI50 (SF-268): 3.3 µM
GI50 [7]: 3.1 µM
GI50 [8]: 3.4 µM
GI50 (SNB-19): 7.6 µM
GI50 (SNB-75): 3.1 µM
GI50 (U-251): 3.4 µM
GI50 [9]: 2 µM
GI50 (Malme-3M): 7.3 µM
GI50 (M14): 4.4 µM
GI50 (MDA-MB-435): 2.9 µM
GI50 (SK-MEL-2): 10.6 µM
GI50 (SK-MEL-28): 5.8 µM
GI50 (UACC-257): 7 µM
GI50 (UACC-62): 2.8 µM
GI50 (IGROV-1): 1.5 µM
GI50 (OVCAR-3): 2.7 µM
GI50 (OVCAR-4): 5.7 µM
GI50 (OVCAR-5): 17.4 µM
GI50 (OVCAR-8): 3.9 µM
GI50 [10]: 4.2 µM
GI50 (SK-OV-3): 9.3 µM
GI50 (786-0): 8.2 µM
GI50 (A498): 5.5 µM
GI50 (ACHN): 5.5 µM
GI50 (CAKI-1): 3.3 µM
GI50 [11]: 3.6 µM
GI50 (SN12C): 2.6 µM
GI50 (TK-10): 8.1 µM
GI50 (UO-31): 4.4 µM
GI50 (PC-3): 5.6 µM
GI50 (DU-145): 2.9 µM
GI50 (MCF7): 2.8 µM
GI50 (MDA-MB-231): 2.7 µM
GI50 [12]: 2.9 µM
GI50 [13]: 5.4 µM
GI50 (T47D): 3.2 µM
GI50 (MDA-MB-468): 6.3 µM
